Laboratory results from ChEMBL document CHEMBL4261552, “4-Hydroxy-N-[3,5-bis(trifluoromethyl)phenyl]-1,2,5-thiadiazole-3-carboxamide: a novel inhibitor of the canonical NF-κB cascade” (Medchemcomm, 2017).

How the values were obtained:
[1] = molecular target: T1, Inhibitor of nuclear factor kappa-B kinase subunit beta (Homo sapiens, UniProt O14920); experiment: Inhibition of human IKKbeta using ERLLDDRHDSGLDSMKDEE as substrate after 60 mins in presence of ATP by ADP-Glo kinase assay
T1 sequence (O14920 whole entry): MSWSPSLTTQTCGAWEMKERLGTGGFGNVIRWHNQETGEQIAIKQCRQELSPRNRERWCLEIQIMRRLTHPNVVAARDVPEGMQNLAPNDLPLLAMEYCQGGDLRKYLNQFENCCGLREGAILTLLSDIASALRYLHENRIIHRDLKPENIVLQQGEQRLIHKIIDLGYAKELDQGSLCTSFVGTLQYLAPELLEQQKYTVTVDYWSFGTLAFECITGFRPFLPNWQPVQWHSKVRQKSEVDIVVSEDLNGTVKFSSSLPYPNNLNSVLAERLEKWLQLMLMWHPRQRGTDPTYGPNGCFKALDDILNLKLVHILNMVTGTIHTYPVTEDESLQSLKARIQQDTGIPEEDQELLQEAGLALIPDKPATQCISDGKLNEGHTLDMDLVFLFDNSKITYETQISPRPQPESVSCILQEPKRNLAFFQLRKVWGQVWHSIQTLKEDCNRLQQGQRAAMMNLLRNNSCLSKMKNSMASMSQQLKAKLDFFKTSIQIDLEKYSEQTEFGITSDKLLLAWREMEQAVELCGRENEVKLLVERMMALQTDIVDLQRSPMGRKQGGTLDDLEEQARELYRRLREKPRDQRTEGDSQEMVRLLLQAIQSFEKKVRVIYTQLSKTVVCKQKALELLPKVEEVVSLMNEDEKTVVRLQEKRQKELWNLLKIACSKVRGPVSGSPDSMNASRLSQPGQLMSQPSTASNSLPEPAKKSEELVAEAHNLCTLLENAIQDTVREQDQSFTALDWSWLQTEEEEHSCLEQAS

[2] = molecular target: T2, Inhibitor of nuclear factor kappa-B kinase subunit beta (Homo sapiens) (UniProt O14920); experiment: Inhibition of human IKKbeta at 100 uM using ERLLDDRHDSGLDSMKDEE as substrate after 60 mins in presence of ATP by ADP-Glo kinase assay relative to control
T2 sequence (whole entry): T1 sequence (O14920 whole entry)

[3] = molecular target: T3, Inhibitor of nuclear factor kappa-B kinase subunit alpha (Homo sapiens, UniProt O15111); experiment: Inhibition of human IKKalpha using ERLLDDRHDSGLDSMKDEE as substrate after 60 mins in presence of ATP by ADP-Glo kinase assay
T3 sequence (O15111 whole entry): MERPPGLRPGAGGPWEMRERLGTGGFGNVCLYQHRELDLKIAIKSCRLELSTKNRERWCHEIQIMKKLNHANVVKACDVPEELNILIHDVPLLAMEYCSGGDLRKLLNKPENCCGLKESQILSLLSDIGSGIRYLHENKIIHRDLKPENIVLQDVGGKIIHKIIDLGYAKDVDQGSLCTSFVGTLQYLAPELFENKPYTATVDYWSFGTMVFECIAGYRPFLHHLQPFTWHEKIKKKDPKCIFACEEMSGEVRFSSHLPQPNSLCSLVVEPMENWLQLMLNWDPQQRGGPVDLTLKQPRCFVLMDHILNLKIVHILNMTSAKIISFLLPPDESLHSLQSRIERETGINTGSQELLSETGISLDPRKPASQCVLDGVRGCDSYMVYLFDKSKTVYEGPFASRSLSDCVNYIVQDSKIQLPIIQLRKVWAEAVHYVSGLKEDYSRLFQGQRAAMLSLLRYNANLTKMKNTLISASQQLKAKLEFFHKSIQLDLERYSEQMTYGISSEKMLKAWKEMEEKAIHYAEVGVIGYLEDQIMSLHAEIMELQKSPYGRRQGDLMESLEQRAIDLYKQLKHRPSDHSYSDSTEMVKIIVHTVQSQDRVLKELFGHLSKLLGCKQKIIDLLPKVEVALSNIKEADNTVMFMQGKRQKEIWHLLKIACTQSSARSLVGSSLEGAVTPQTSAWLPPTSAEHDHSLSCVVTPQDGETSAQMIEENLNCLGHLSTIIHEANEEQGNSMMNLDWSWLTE

[4] = molecular target: T4, Inhibitor of nuclear factor kappa-B kinase subunit epsilon (Homo sapiens, UniProt Q14164); experiment: Inhibition of human IKKepsilon using ERLLDDRHDSGLDSMKDEE as substrate after 60 mins in presence of ATP by ADP-Glo kinase assay
T4 sequence (Q14164 whole entry): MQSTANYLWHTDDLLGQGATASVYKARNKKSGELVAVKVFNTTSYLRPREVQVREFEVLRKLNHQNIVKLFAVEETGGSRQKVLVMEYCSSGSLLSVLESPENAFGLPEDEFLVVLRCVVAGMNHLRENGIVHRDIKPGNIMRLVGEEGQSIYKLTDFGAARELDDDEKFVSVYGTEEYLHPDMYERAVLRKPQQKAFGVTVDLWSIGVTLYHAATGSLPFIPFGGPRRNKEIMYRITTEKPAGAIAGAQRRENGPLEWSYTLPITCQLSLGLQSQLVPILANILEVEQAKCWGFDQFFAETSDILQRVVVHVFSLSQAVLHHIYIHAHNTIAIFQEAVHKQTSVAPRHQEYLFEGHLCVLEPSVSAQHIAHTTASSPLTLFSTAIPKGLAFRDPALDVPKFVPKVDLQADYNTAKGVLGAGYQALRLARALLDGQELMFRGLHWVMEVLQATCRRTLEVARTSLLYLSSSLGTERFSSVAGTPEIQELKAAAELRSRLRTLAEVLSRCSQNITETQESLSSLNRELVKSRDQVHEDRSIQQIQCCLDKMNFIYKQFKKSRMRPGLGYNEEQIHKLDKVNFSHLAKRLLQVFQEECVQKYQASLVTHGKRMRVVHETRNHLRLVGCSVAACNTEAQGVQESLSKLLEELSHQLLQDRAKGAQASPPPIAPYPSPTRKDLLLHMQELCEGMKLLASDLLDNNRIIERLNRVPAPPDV

[5] = molecular target: T5, Inhibitor of nuclear factor kappa-B kinase subunit epsilon (Homo sapiens) (UniProt Q14164); experiment: Inhibition of human IKKepsilon at 100 uM using ERLLDDRHDSGLDSMKDEE as substrate after 60 mins in presence of ATP by ADP-Glo kinase assay relative to control
T5 sequence (whole entry): T4 sequence (Q14164 whole entry)

[6] = molecular target: T6, Mitogen-activated protein kinase kinase kinase 14 (Homo sapiens, UniProt Q99558); experiment: Inhibition of human NIK using AKDVDQGSLCTSFVGTLQY as substrate after 60 mins in presence of ATP by ADP-Glo kinase assay
Target sequence in this assay (Q99558 whole entry): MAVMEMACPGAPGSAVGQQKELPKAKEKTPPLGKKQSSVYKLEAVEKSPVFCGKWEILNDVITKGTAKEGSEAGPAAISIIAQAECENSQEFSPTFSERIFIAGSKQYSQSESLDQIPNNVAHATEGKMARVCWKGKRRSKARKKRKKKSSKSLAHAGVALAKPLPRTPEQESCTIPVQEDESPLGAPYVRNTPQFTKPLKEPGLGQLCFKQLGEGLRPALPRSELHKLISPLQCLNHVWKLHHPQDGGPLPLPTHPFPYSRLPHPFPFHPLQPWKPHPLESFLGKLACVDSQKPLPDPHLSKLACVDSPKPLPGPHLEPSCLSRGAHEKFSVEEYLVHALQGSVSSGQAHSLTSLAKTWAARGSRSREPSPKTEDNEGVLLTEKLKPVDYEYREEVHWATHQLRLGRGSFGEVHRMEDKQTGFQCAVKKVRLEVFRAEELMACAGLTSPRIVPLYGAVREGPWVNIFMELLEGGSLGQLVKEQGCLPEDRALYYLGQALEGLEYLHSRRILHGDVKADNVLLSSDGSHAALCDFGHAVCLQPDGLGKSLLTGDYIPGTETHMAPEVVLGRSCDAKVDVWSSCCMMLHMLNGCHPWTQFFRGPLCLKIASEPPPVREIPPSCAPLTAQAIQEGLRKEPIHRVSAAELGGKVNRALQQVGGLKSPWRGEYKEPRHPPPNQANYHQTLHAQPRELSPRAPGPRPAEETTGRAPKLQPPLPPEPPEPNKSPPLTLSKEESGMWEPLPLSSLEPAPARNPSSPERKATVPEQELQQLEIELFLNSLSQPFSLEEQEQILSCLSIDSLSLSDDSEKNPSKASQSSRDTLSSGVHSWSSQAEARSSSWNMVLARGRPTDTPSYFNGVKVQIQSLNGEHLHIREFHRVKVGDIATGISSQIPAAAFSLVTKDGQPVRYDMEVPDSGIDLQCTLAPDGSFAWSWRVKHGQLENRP

[7] = molecular target: T6, Mitogen-activated protein kinase kinase kinase 14; experiment: Inhibition of human NIK at 100 uM using AKDVDQGSLCTSFVGTLQY as substrate after 60 mins in presence of ATP by ADP-Glo kinase assay relative to control
Target sequence in this assay (Q99558 whole entry, looked up): as the sequence (Q99558 whole entry) above

[8] = molecular target: T1, Inhibitor of nuclear factor kappa-B kinase subunit beta; experiment: Inhibition of IKK-beta in human Jurkat cells assessed as reduction in TNFalpha-stimulated IkBalpha degradation preincubated for 60 mins followed by TNFalpha stimulation for 20 mins by immunoblot analysis; format: cell-based
[9] = molecular target: T7, Inhibitor of nuclear factor kappa-B kinase subunit alpha (Homo sapiens) (UniProt O15111); experiment: Inhibition of human IKKalpha at 100 uM using ERLLDDRHDSGLDSMKDEE as substrate after 60 mins in presence of ATP by ADP-Glo kinase assay relative to control
T7 sequence (whole entry): T3 sequence (O15111 whole entry)

Jurkat = experiment: Inhibition of TNFalpha-activated canonical NF-kB signaling pathway in human Jurkat cells assessed as residual activity at 1 uM after 6 hrs by luciferase reporter gene assay relative to control; format: cell-based
Method in brief: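 Jurkat cells nucleofected with 3 µg of NF-κB-RE firefly luciferase and TK-Renilla plasmids (10:1), then cultured 24 h at 37 °C. Compound added for a further 6 h, with TNFα in the last 20 min. Firefly luminescence normalized to Renilla and expressed as % of DMSO+TNFα control; mean ± SD of three experiments.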

MDA-MB-231 [10] = experiment: Inhibition of constitutively activated canonical NF-kB signaling pathway in human MDA-MB-231 cells assessed as residual activity at 10 uM after 6 hrs by luciferase reporter gene assay relative to control; format: cell-based
Method in brief: (§1)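 MDA-MB-231 cells (constitutive NF-κB) nucleofected with 3 µg of NF-κB-RE firefly luciferase plus TK-Renilla plasmids (10:1), then cultured 24 h. Compound added for a further 6 h or 24 h, without stimulus. Firefly/Renilla ratio expressed as % of DMSO-treated control; mean ± SD of three independent experiments.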

MDA-MB-231 [11] = experiment: Inhibition of constitutively activated canonical NF-kB signaling pathway in human MDA-MB-231 cells assessed as residual activity at 10 uM after 24 hrs by luciferase reporter gene assay relative to control; format: cell-based; method in brief: as §1
MDA-MB-231 [12] = experiment: Antiproliferative activity against human MDA-MB-231 cells assessed as DNA content after 72 hrs by Hoechst 33258 staining based fluorescence assay; format: functional, cell-based; conditions: MDA-MB-231, 72 h
Method in brief: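 MDA-MB-231 cells (5 x 10³/well) grown in DMEM with 10% FBS and exposed to 0.001 - 200 µM compound or DMSO vehicle for 72 h. Cells were washed with PBS and lysed in 0.02% SDS in SSC buffer for 1 h at 37 °C. Hoechst 33258 (1 µg/mL) was then added and fluorescence read at ex 355/em 460 nm. IC50 taken by nonlinear regression; mean ± SD of three independent experiments.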

MDA-MB-231 [13] = experiment: Cytotoxicity against human MDA-MB-231 cells after 72 hrs by CellTox green assay; format: cell-based; conditions: MDA-MB-231, 72 h
Method in brief: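 MDA-MB-231 cells (5×10^3/well) exposed to 0.001 - 100 µM compound or DMSO vehicle for 72 h. Membrane-integrity loss read by CellTox green fluorescence. IC50 taken by nonlinear regression; mean ± SD of three independent experiments.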

SMILES	IC50 [1] [µM]	inhibition [2] [%]	IC50 [3] [µM]	IC50 [4] [µM]	inhibition [5] [%]	IC50 [6] [µM]	inhibition [7] [%]	IC50 [8] [µM]	inhibition [9] [%]	Activity (Jurkat) [%]	Activity (MDA-MB-231 [10]) [%]	Activity (MDA-MB-231 [11]) [%]	IC50 (MDA-MB-231 [12]) [µM]	IC50 (MDA-MB-231 [13]) [µM]
O=C(Nc1cccc(C(F)(F)F)c1)c1nsnc1O	> 100	-0.94	35.5	> 100	25.8	> 100	-1.1	> 100						
O=C(Nc1cccc(C(F)(F)F)c1)c1nonc1O	> 100	2.06	> 100	> 100	32.1	> 100	11.8	1.72	-2.5					
Cc1c(C(=O)Nc2cc(C(F)(F)F)cc(C(F)(F)F)c2)c(O)nn1C	> 100	13.9	> 100	> 100	14.2	> 100	24.1	1.32	13.2					
COc1nsnc1C(=O)Nc1cc(C(F)(F)F)cc(C(F)(F)F)c1	> 100	8.51	> 100	> 100	21.9	> 100	-1.9	> 100	24.1					
Nc1nonc1C(=O)Nc1cc(C(F)(F)F)cc(C(F)(F)F)c1	> 100	31.6	> 100	44.8		> 100	-9.2	> 100	29.3					
Cn1nc(O)c(C(=O)Nc2cc(C(F)(F)F)cc(C(F)(F)F)c2)n1	> 100	5.19	> 100	> 100	6.92	> 100	9.1	> 100	46.9					
Cn1cc(C(=O)Nc2cc(C(F)(F)F)cc(C(F)(F)F)c2)c(O)n1	> 100	12.7	> 100	> 100	17.2	> 100	7.23	25.9	12.1					
O=C(Nc1cc(C(F)(F)F)cc(C(F)(F)F)c1)c1nonc1O	> 100	12.2	> 100	58.5		> 100	19.3	6.93	18.6					
O=C(Nc1cc(Cl)cc2c1[nH]c1cnccc12)c1cccnc1	0.087		> 100	> 100		> 100		0.186		38.1	19.5	8.67	0.9	> 100
Cn1nnc(O)c1C(=O)Nc1cc(C(F)(F)F)cc(C(F)(F)F)c1	> 100	11.2	> 100	58.5		> 100	12.1	> 100	13.1					
O=C(Nc1cc(C(F)(F)F)cc(C(F)(F)F)c1)c1n[nH]nc1O	> 100	5.14	> 100	> 100	15.3	> 100	-9.5	> 100	24.5					
